# Screening results deposited in PubChem BioAssay by Johns Hopkins Ion Channel Center.
# Kir21 block: blocks the mouse Kir2.1 inward-rectifier potassium channel; P35561; 0.85% of 310,000 active; HEK293-Kir2.1, FluxOR thallium flux fluorescence; stronger effect = lower value; AID 1672; B-score at 10 µM;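 active means fluorescence ratio B-score at or below minus 3 SD of library scores, with starting-brightness B-score within 2 SD, cut at about -4.2 in these data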;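 further: channel flux triggered by added potassium and thallium sulfate stimulus; B-score of peak minus minimum fluorescence over baseline after thallium stimulus; more negative B-score means stronger Kir2.1 block with less thallium influx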
# Target sequence (P35561 whole entry, looked up): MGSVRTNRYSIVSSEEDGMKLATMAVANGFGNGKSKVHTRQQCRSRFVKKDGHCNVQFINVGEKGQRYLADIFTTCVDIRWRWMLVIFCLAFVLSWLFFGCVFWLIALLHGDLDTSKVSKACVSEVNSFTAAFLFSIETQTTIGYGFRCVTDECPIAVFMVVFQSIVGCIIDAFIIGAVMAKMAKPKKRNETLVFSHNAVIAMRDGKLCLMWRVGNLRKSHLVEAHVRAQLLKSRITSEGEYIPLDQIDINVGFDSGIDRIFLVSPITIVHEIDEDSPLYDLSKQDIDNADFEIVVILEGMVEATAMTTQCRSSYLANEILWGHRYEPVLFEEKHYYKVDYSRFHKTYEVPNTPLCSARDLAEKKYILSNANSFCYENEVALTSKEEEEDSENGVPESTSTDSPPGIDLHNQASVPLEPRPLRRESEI
# KCNK9 inh: human KCNK9 channel inhibition; Q9NPC2; HEK293 KCNK9, FluxOR thallium flux fluorescence; stronger effect = lower value; B-score at 10 µM; 1.2% of 310,000 active; AID 488922;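 active means ratio B-score over 3 SD below the library mean, with starting fluorescence within 5 SD of its mean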;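 further: negative B-score means less thallium flux so channel inhibition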
# KCNK3 inh: human KCNK3 channel inhibition, primary screen; AID 602410; B-score at 10 µM; CHO-KCNK3 thallium flux, FluxOR fluorescence; stronger effect = lower value; 0.84% of 340,000 active; O14649;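 active means B-score under library mean minus 4 SD, starting fluorescence ratio at most library mean plus 5 SD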;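 further: more negative B-score means stronger inhibition of thallium flux through KCNK3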
# KCNQ1 block: blocks the human KCNQ1 potassium channel. B-score at 10 µM. 1.3% of 310,000 active. P51787. CHO-K1 KCNQ1, FluxOR thallium flux fluorescence; stronger effect = higher value;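 active means compounds whose thallium flux B-score, printed positive for inhibition, exceeds three library SD while starting fluorescence stays within three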;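 further: channel opened by potassium depolarization with thallium stimulus after 20 min compound exposure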
# hERG rescue: hERG (human) protection from proarrhythmic block; Q12809; 0.51% of 310,000 active; activation (rescue from dofetilide block), less the hit threshold, % at 10 µM; CHO-hERG, FluxOR thallium flux, dofetilide IC70 present;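 active means activation above the mean of controls blocked by dofetilide plus 5 SD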;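 further: thallium influx through hERG after potassium depolarization seen as dye fluorescence rise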
# KCNQ1 act: potentiates or activates the human KCNQ1 potassium channel. P51787. CHO-K1 KCNQ1, thallium flux FluxOR fluorescence; stronger effect = higher value. B-score at 10 µM. 0.35% of 310,000 active. AID 2648;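 active means fluorescence ratio B-score, a plate-corrected score, at least three library SD, with initial intensity B-score within 5 SD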
#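 System: CHO-K1 cells stably expressing KCNQ1 / Medium: assay buffer for compound exposure, DMSO matched across wells / Reagent: thallium- and potassium-containing depolarizing buffer / Compound: one concentration, matched DMSO / Incubation: 20 min compound pretreatment at room temperature / Measured by: kinetic FluxOR fluorescence, 10 s baseline plus 110 s post-stimulus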
# KCNK3 confirm: human KCNK3 channel inhibition, confirmation assay. shares compounds with KCNK3 inh. CHO-KCNK3 thallium flux, FluxOR fluorescence; 0% buffer, 100% carvedilol maximal block. ratio percent of control, % at 10 µM. 99% of 2,400 active. AID 651638;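 active means ratio percent of control, averaged over triplicates, above buffer control mean plus 5 SD, cut at about 64% in these data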;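 further: ratio is the fluorescence rise from min to max over baseline after thallium stimulus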
# KCNK3 uninduced: counter-screen for KCNK3 inhibitors: effect in non-induced cells; shares compounds with KCNK3 inh; non-induced KCNK3 parental cells, FluxOR thallium flux; stronger effect = lower value; thallium flux ratio (lower = more inhibition) at 10 µM; 40% of 2,400 active;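 active means thallium flux ratio, averaged over three wells, more than 5 SD below the buffer control mean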;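 further: host cells are CHO cells without KCNK3 induction; ratio is peak minus trough fluorescence over baseline then normalized to buffer controls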
# * = called active by the depositor; i = inactive; x = not tested or not shown. In the library only some 3.8% were active in any assay of this set; here they are far more common.
SMILES,Kir21 block,KCNK9 inh,KCNK3 inh,KCNQ1 block,hERG rescue,KCNQ1 act,KCNK3 confirm,KCNK3 uninduced
COC(=O)c1ccc(CSc2nc3sc(C(=O)O)c(C)c3c(=O)[nH]2)cc1,0.47,i,x,i,-6,i,x,x
COc1cccc(CN(C)Cc2cc(=O)oc3cc(O)c(Cl)cc23)c1,-0.17,i,i,i,-14,i,x,x
CCOC(=O)C1(Cc2ccccc2)CCCN(Cc2ccc(OCCO)cc2)C1 (configuration not stated),-1,i,i,i,-19,i,x,x
O=C(CN1CCN(c2ccccc2)CC1)N1N=CCC1c1ccccc1 (configuration not stated),2.6,i,i,i,-9,i,x,x
O=C1OC(c2ccccc2)(c2ccc3cc(O)ccc3c2)c2ccccc21 (configuration not stated),x,x,-16*,x,x,x,128*,0.11*
O=C1C(=NO)CCCc2ccccc21,x,x,i,x,x,x,x,x
CCC(C)n1c(/C=C/c2ccccc2)nc2ccccc21 (configuration not stated),0,i,-9.8*,i,-19,i,88*,i
COc1ccc(S(=O)(=O)NCCSCc2ccccc2C)cc1Br,-1.3,i,-8.9*,i,-10,i,126*,0.13*
Cc1cc(=O)n2[nH]nnc2n1,0.01,i,i,i,-2,i,x,x
CCOc1ccc(C(C(=O)NCC2CCCO2)N(C(=O)c2snc(C(N)=O)c2N)c2ccccc2F)cc1 (configuration not stated),-0.03,i,i,i,-30,i,x,x
COc1ccc(S(=O)(=O)/N=C2/NC(=O)/C(=C\c3cc(OC)c(OC)cc3[N+](=O)[O-])S2)cc1,0.46,i,i,i,-7,i,x,x
CCc1nc(SCC(=O)c2ccccc2)c2ccccc2n1,-0.8,i,-9.4*,i,-7,i,88*,i
CN(CC(=O)Nc1ccccc1Br)C(=O)CNC(=O)c1ccc2c(c1)OCO2,0.43,i,i,i,-14,i,x,x
Cc1noc(-c2ccccc2)c1NC(=O)Nc1ccc(Cl)cc1,1.1,i,-11*,i,-9,i,106*,i
COc1ccc(NC(=O)c2ccco2)cc1NC(=O)c1ccccc1,1.5,i,i,i,-12,i,x,x
NC(=O)c1ccccc1NC(=O)CN1CCOCC1,-1.8,i,i,i,-10,i,x,x
COC(=O)COc1ccc(Cl)cc1C1Nc2ccccc2C(=O)N1c1ccc(OC)cc1 (configuration not stated),3.1,-8*,i,i,-7,i,122*,0.16*
Cc1sc2nc(SCc3nc(-c4cccs4)no3)n(-c3ccccc3)c(=O)c2c1C,-0.72,-7.7*,-12*,i,-9,i,109*,i
CN(c1ccccc1)S(=O)(=O)c1cccc(NC(=O)CSc2nncn2C)c1,-0.08,i,i,i,-4,i,x,x
O=C(CSc1ncnc2c1cnn2CCc1ccccc1)Nc1cccc(C(F)(F)F)c1,-0.06,i,-8.9*,i,-6,i,129*,0.11*
CC[C@H](C)/C=C(C)/C=C/C1=CC2=CC(=O)[C@]3(C)OC(=O)[C@@H](C(C)=O)[C@@H]3C2=CO1,-1.7,i,-9*,6*,-24,i,122*,0.078*
CC1CC(C)CN(CCCSc2ccccc2)C1 (configuration not stated),0.58,i,i,i,-7,i,x,x
O=C(NCc1ccc2c(c1)OCO2)c1ccc(CSCc2ccc(Cl)cc2)o1,-0.07,i,-8.8*,i,-8,i,96*,0.14*
N#C/C(=N\Nc1cccc(C(F)(F)F)c1)C(=O)c1csc(-c2cccnc2)n1,-0.08,i,-9.4*,7*,-32,i,101*,0.13*
COc1cccc(NC(=O)c2cc(-c3ccc(OC)cc3OC)nc3ccccc23)c1,0.01,i,-9.4*,6*,-9,i,103*,i
SMILES,Kir21 block,KCNK9 inh,KCNK3 inh,KCNQ1 block,hERG rescue,KCNQ1 act,KCNK3 confirm,KCNK3 uninduced
COc1ccc(OC)c(/C=C2/Sc3ccccc3C2=O)c1,-0.1,-7.2*,-11*,i,-7,i,110*,0.12*
CCOc1cc(/C=N/NS(=O)(=O)c2ccccc2)ccc1OS(=O)(=O)c1ccc(C)cc1,-3.2,i,-9.4*,i,-13,i,102*,i
O=S(=O)(c1cccc(F)c1)N1CCN(C(=S)NCC2CCCO2)CC1 (configuration not stated),0.72,i,i,i,-8,i,x,x
COc1ccc(NC(=O)c2cc(-c3cc(OC)c(OC)c(OC)c3)nc3ccccc23)cc1OC,-0.54,i,i,i,-9,i,x,x
CCN(CC)c1ccc(/C=N/N2CCN(Cc3ccc(Cl)cc3)CC2)c(O)c1,-1.2,i,i,i,-3,i,x,x
Cc1ccc(-c2cc(C(=O)N/N=C/c3c(C)nn(-c4ccccc4)c3C)n[nH]2)s1,1.4,i,-9.1*,i,-15,i,130*,0.13*
Cc1cc(C)cc(OC(C)C(=O)Nc2ccccc2C(=O)NCc2cccnc2)c1 (configuration not stated),-0.71,i,-9.7*,i,-8,i,84*,0.16*
O=C(CC(c1ccccc1)c1ccccc1)Nc1ccc(O)cc1,-0.58,i,-9.7*,i,-9,i,88*,i
O=C(NCC1CCCO1)C1CCCN(S(=O)(=O)c2ccc(Br)cc2)C1 (configuration not stated),1.4,i,i,i,-6,i,x,x
COCCc1ncc(CN2CCCC(C(=O)Nc3cccc(-c4cccc(C)c4)c3)C2)cn1 (configuration not stated),-0.18,i,-9*,i,-11,i,91*,i
Cc1ccc(C(C#N)c2ccc(C(=O)c3ccc(F)cc3)cc2)cc1 (configuration not stated),0.72,i,-8.8*,13*,-14,i,99*,0.12*
Cc1[nH]c2ccccc2c1C(=O)/C=C/c1ccccc1Cl,-0.41,i,i,i,-11,i,x,x
CCOC(=O)c1ccc(-n2c(C)nc3c(cnn3-c3ccc(Cl)cc3)c2=O)cc1,-0.6,i,i,i,-7,i,x,x
CCOc1c(Cl)cnn(-c2ccc(C)cc2)c1=O,2.3,i,i,i,-5,i,x,x
O=C(CN1CCN(c2ccc(F)cc2)CC1)NCc1cccs1,0.7,i,i,i,-2,i,x,x
